Fewer inactive variants are shown than the library holds.
B1: tRNA (parent)
chain: GUUCCGUUGGCGUAAUGGUAACGCGUCUCCCUCCUAAGGAGAAGACUGCGGGUUCGAGUCCCGUACGGAACG

Variants of: B1
Test: yeast fitness relative to wild type (ratio to wild type); higher = fitter; tRNA-Arg(CCU), competitive growth, 37 C, YPD
How it was run: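 Variants of the tRNA-Arg(CCU) gene, chemically synthesised with a 3% per-site mutation rate at 69 sites, were placed at the native genomic locus in Saccharomyces cerevisiae. The pooled strains were competed in YPD at 37°C for 24 hours in six parallel replicates. Gene amplicons from the start population and from each end population were read by 100-nucleotide paired-end sequencing. Darwinian fitness relative to wild type came from changes in genotype frequencies; genotypes needed ≥ 100 starting reads, and estimates < 0.5 were set to 0.5.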

U8G U28C G38C C62U and U8G U28G C34A cannot be ordered by yeast fitness: ≤ 0.5 for the first, ≤ 0.5 for the second.

U8G U32C C33G and U8G U32C C33G A43U G48C C55A cannot be ordered by yeast fitness: ≤ 0.5 for the first, ≤ 0.5 for the second.

Compared with U8G U32C C33G C61A C66U, U8G U32C C34G G68A is higher in yeast fitness: ≤ 0.5 for the first, 0.598 for the second.

Going from U8G U32G G38A G56C to U8G U35A A70C, the yeast fitness rises from ≤ 0.5 to 0.524.

Going from U8G U35A U54A to U8G U35C, the yeast fitness rises from 0.548 to 0.767.

U8G U35G and U8G U35G C55G cannot be ordered by yeast fitness: ≤ 0.5 for the first, ≤ 0.5 for the second.

Going from U8G U53C to U8G U54C, the yeast fitness falls from 0.806 to 0.565.

Going from G9A to G9A A14C, the yeast fitness falls from 0.991 to 0.591.

Going from G9A A14C C27U C46U G52C to G9A A14C G25C G56A, the yeast fitness rises from 0.53 to 0.579.

First: G9A A14C G58A
Second: G9A A14G
The yeast fitness of the first is lower: 0.546 for the first, 0.908 for the second.

First: G9A A14G A37G
Second: G9A A14G C61U A70G
The yeast fitness of the first is higher: 0.624 for the first, ≤ 0.5 for the second.

First: G9A A14G G56A G67A
Second: G9A A14U C29G C34A
The yeast fitness of the first is lower: ≤ 0.5 for the first, 0.55 for the second.

G9A A14U C29G C34A C62U and G9A A14U C29G C34A G56A cannot be ordered by yeast fitness: ≤ 0.5 for the first, ≤ 0.5 for the second.

Compared with G9A A14U C34G A37C, G9A A15C is higher in yeast fitness: ≤ 0.5 for the first, 0.788 for the second.

Compared with G9A A15C A43U, G9A A15C A69U is higher in yeast fitness: ≤ 0.5 for the first, 0.86 for the second.

First: G9A A15C G56A C61U
Second: G9A A15G A20U U28C
The yeast fitness of the first is lower: ≤ 0.5 for the first, 0.551 for the second.

Going from G9A A15G A20U U28C A45U to G9A A15G A20U U28C A69U, the yeast fitness rises from ≤ 0.5 to 0.542.

G9A A15G A42C C62U and G9A A15G U16A G23C cannot be ordered by yeast fitness: ≤ 0.5 for the first, ≤ 0.5 for the second.

First: G9A A15G U16A G23C A69C
Second: G9A A15U A20G
The yeast fitness of the first is lower: ≤ 0.5 for the first, 0.503 for the second.

Compared with G9A A15U A20G A65U, G9A A15U A45U is higher in yeast fitness: ≤ 0.5 for the first, 0.533 for the second.

G9A A15U C22A G25A G48A and G9A A15U C29G C33U A36C G67A cannot be ordered by yeast fitness: ≤ 0.5 for the first, ≤ 0.5 for the second.

First: G9A A15U G41A
Second: G9A A20G
The yeast fitness of the first is lower: ≤ 0.5 for the first, 1.05 for the second.

G9A A20G A42C G52C U54A and G9A A20G C30U G52A G68A cannot be ordered by yeast fitness: ≤ 0.5 for the first, ≤ 0.5 for the second.

First: G9A A20G C49U
Second: G9A A20G G38A C62U
The yeast fitness of the first is higher: 0.847 for the first, 0.676 for the second.

First: G9A A20G U64C
Second: G9A A20U A21U
The yeast fitness of the first is higher: 0.674 for the first, ≤ 0.5 for the second.

G9A A21C C34A A43G and G9A A21C C46G C49G cannot be ordered by yeast fitness: ≤ 0.5 for the first, ≤ 0.5 for the second.

G9A A21C G52A G56C C62G C66U and G9A A21G C29G C34G cannot be ordered by yeast fitness: ≤ 0.5 for the first, ≤ 0.5 for the second.

G9A A21G C29G C34G A57U C62G and G9A A21G G58C A70C cannot be ordered by yeast fitness: ≤ 0.5 for the first, ≤ 0.5 for the second.

G9A A21U A36G A40C U47C and G9A A21U C24U C29U C49U cannot be ordered by yeast fitness: ≤ 0.5 for the first, ≤ 0.5 for the second.

Going from G9A A21U C31G to G9A A21U C31G G63A C66A, the yeast fitness falls from 0.573 to ≤ 0.5.

G9A A21U C66G and G9A A21U G39C cannot be ordered by yeast fitness: ≤ 0.5 for the first, ≤ 0.5 for the second.

Compared with G9A A21U U28C G44A C55G, G9A A36C A45C is higher in yeast fitness: ≤ 0.5 for the first, 0.602 for the second.

G9A A36C A45C G63A and G9A A36C C49A C55U A57G A69U cannot be ordered by yeast fitness: ≤ 0.5 for the first, ≤ 0.5 for the second.

G9A A36C G38A and G9A A36C G48A G67A cannot be ordered by yeast fitness: ≤ 0.5 for the first, ≤ 0.5 for the second.

First: G9A A36G
Second: G9A A36G A43G
The yeast fitness of the first is higher: 1.03 for the first, 0.748 for the second.

Going from G9A A36G C46U to G9A A36G C66U, the yeast fitness rises from 0.683 to 0.77.

First: G9A A36G G68U
Second: G9A A36U
The yeast fitness of the first is higher: 0.743 for the first, 0.677 for the second.

G9A A36U G39A A57G A69C and G9A A36U G39A U54A cannot be ordered by yeast fitness: ≤ 0.5 for the first, ≤ 0.5 for the second.

Compared with G9A A37C, G9A A37C A43C is lower in yeast fitness: 0.918 for the first, 0.524 for the second.

G9A A37C G67C and G9A A37C U54C G67C cannot be ordered by yeast fitness: ≤ 0.5 for the first, ≤ 0.5 for the second.

G9A A37G A40U C49A A57U and G9A A40C A45G A57G cannot be ordered by yeast fitness: ≤ 0.5 for the first, ≤ 0.5 for the second.

Going from G9A A40C C66U to G9A A40C G48C A57G, the yeast fitness falls from 0.719 to ≤ 0.5.

Compared with G9A A40C U54C, G9A A40G C60U is lower in yeast fitness: 0.753 for the first, ≤ 0.5 for the second.

G9A A40G C66U and G9A A40U G51C C66U G67U cannot be ordered by yeast fitness: ≤ 0.5 for the first, ≤ 0.5 for the second.

G9A A42C C55G and G9A A42G C49A G58A cannot be ordered by yeast fitness: ≤ 0.5 for the first, ≤ 0.5 for the second.

Compared with G9A A42G C61A, G9A A43C A57C is lower in yeast fitness: 0.611 for the first, 0.569 for the second.

Compared with G9A A43C A57U, G9A A43C A57U C66U is higher in yeast fitness: ≤ 0.5 for the first, 0.516 for the second.

Compared with G9A A43C A69U A70C, G9A A43C C62G is lower in yeast fitness: 0.782 for the first, ≤ 0.5 for the second.

Compared with G9A A43G, G9A A43G G63A is lower in yeast fitness: 0.987 for the first, ≤ 0.5 for the second.

Going from G9A A43G U59A to G9A A43U C49U, the yeast fitness rises from 0.535 to 0.744.

G9A A45C C46G A57U and G9A A45C U53A G63C cannot be ordered by yeast fitness: ≤ 0.5 for the first, ≤ 0.5 for the second.

Going from G9A A45C U64C A65C to G9A A45G, the yeast fitness rises from 0.648 to 1.01.

Going from G9A A45G G68C to G9A A45U, the yeast fitness rises from 0.543 to 0.86.

Compared with G9A A45U C62A, G9A A45U G50A G58C is higher in yeast fitness: ≤ 0.5 for the first, 0.975 for the second.

First: G9A A57G G67A
Second: G9A A57U
The yeast fitness of the first is lower: 0.558 for the first, 0.672 for the second.

Compared with G9A A57U A65C A69C, G9A A57U A65U is higher in yeast fitness: ≤ 0.5 for the first, 0.532 for the second.

First: G9A A57U C66U
Second: G9A A65G
The yeast fitness of the first is lower: 0.548 for the first, 0.881 for the second.

Going from G9A A65G A70G to G9A A69C, the yeast fitness rises from 0.595 to 1.05.

First: G9A A69C A70C
Second: G9A A70C
The yeast fitness of the first is lower: 1.04 for the first, 1.06 for the second.

First: G9A A70U
Second: G9A C11A
The yeast fitness of the first is higher: 0.875 for the first, 0.604 for the second.

Going from G9A C11A A14C U16A C31A C61U to G9A C11A A20G A42U G68C A70C, the yeast fitness rises from ≤ 0.5 to 0.554.

First: G9A C11A A57G
Second: G9A C11A A69C
The yeast fitness of the first is lower: ≤ 0.5 for the first, 0.567 for the second.

First: G9A C11A C30A A42C
Second: G9A C11A C30A A42C G67C
The yeast fitness of the first is higher: 0.531 for the first, ≤ 0.5 for the second.

G9A C11A C34G A36G A65C and G9A C11A G38C G58A C60G cannot be ordered by yeast fitness: ≤ 0.5 for the first, ≤ 0.5 for the second.

G9A C11A G44A C46A and G9A C11A G50C C55A cannot be ordered by yeast fitness: ≤ 0.5 for the first, ≤ 0.5 for the second.

Compared with G9A C11G, G9A C11G A36U is lower in yeast fitness: 0.583 for the first, ≤ 0.5 for the second.

G9A C11G A40U G56A and G9A C11G A57U cannot be ordered by yeast fitness: ≤ 0.5 for the first, ≤ 0.5 for the second.

G9A C11G C22U A40G and G9A C11G C22U A40G A70G cannot be ordered by yeast fitness: ≤ 0.5 for the first, ≤ 0.5 for the second.

G9A C11G C24G U32A and G9A C11G C24G U32G G52C cannot be ordered by yeast fitness: ≤ 0.5 for the first, ≤ 0.5 for the second.

First: G9A C11G C33U A36G C55G
Second: G9A C11G C55G
The yeast fitness of the first is lower: ≤ 0.5 for the first, 0.562 for the second.

G9A C11G G50C C61G A70C and G9A C11G G68A cannot be ordered by yeast fitness: ≤ 0.5 for the first, ≤ 0.5 for the second.

G9A C11G U13C C27A C29U and G9A C11G U13C C27A C29U C62A cannot be ordered by yeast fitness: ≤ 0.5 for the first, ≤ 0.5 for the second.

First: G9A C11G U13G G23C C34U C49U U59C C66U
Second: G9A C11G U13G G23C C34U U59C C66U
The yeast fitness of the first is lower: ≤ 0.5 for the first, 0.574 for the second.

First: G9A C11G U13G G23C G25A C34U U59C C66U
Second: G9A C11G U19C
The yeast fitness of the first is lower: ≤ 0.5 for the first, 0.536 for the second.

Going from G9A C11G U19C G56A C60G to G9A C11G U32C A69C, the yeast fitness falls from 0.566 to ≤ 0.5.

Going from G9A C11G U32G A45G C49U U53A to G9A C11G U54C C55G G63C G67C, the yeast fitness falls from 0.549 to ≤ 0.5.

Compared with G9A C11U, G9A C11U A14G C29A is lower in yeast fitness: 0.928 for the first, ≤ 0.5 for the second.

Going from G9A C11U A36C to G9A C11U A37G A45C, the yeast fitness rises from ≤ 0.5 to 0.603.

Going from G9A C11U A42U U47C G51A A70C to G9A C11U A69C, the yeast fitness rises from ≤ 0.5 to 0.787.

First: G9A C11U C29A
Second: G9A C11U C46G C62U C66U
The yeast fitness of the first is higher: 0.506 for the first, ≤ 0.5 for the second.

Going from G9A C11U C55G to G9A C11U U47G C62G A69C, the yeast fitness falls from 0.601 to ≤ 0.5.

First: G9A C22A A65G
Second: G9A C22A U26A G52C G67A
The yeast fitness of the first is higher: 0.617 for the first, ≤ 0.5 for the second.

G9A C22A U47G C55A and G9A C22A U47G C55A U64C G67A cannot be ordered by yeast fitness: ≤ 0.5 for the first, ≤ 0.5 for the second.

With G9A C22A U53A A57G C60A the yeast fitness was ≤ 0.5.
